Assay results published in ChEMBL document CHEMBL1649165, “Activity profile in vitro of micafungin against Spanish clinical isolates of common and emerging species of yeasts and molds” (2009).
*1 amine or outer side, *2 acyl side, *3 side chain or, on linkers, in order; H or OH if unused. Where a SMILES comes first, the peptide text is derived from it. Bridges are numbered along the chain shown (N, C = ends). [ ]: non-standard residue; d: D form. The star is where a group is joined. pTerphenylCO(4''-OnC5H11) = CCCCCOc1ccc(-c2ccc(-c3ccc(C(=O)*)cc3)cc2)cc1; Orn(4R-OH,5R-OH) = O=C([C@H](C[C@@H](O)[C@@H](O)N[*:3])N[*:1])[*:2]; hTyr(3S-OH,4S-OH) = N[C@H](C(=O)O)[C@H](O)[C@@H](O)c1ccc(O)cc1; Pro(3S-OH,4S-Me) = C[C@H]1CN[C@H](C(=O)O)[C@H]1O; Hyp = O=C(O)[C@@H]1C[C@@H](O)CN1

Assays:
Type in all cases: functional
[1] = tested on: Fusarium solani; assay: Antimicrobial activity against Fusarium solani by broth microdilution method
Outline: (§1)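 Filamentous fungus clinical isolates tested by the AFST-EUCAST reference broth microdilution method for moulds. For echinocandins, the endpoint was the minimum effective concentration: the lowest drug concentration giving aberrant hyphal growth, read with an inverted microscope.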

[2] = tested on: Mucor; assay: Antimicrobial activity against Mucor spp.by broth microdilution method; outline: as §1
[3] = tested on: Clavispora lusitaniae; assay: Antimicrobial activity against Candida lusitaniae by broth microdilution method
Outline: (§2)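 Clinical isolates from human patients, tested by broth microdilution using the AFST-EUCAST reference procedure for fermentative yeasts. The MIC was read per that reference method.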

[4] = tested on: Trichosporon asahii; assay: Antimicrobial activity against Trichosporon asahii by broth microdilution method
Outline: (§3)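 Nonfermentative yeast clinical isolates (Rhodotorula, Trichosporon) tested by broth microdilution. The EUCAST yeast recommendations were followed strictly, with one minor modification to improve growth. MIC was read as the endpoint.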

[5] = tested on: Cunninghamella bertholletiae; assay: Antimicrobial activity against Cunninghamella bertholletiae by broth microdilution method
Outline: (§4)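 Clinical mould isolates, tested by broth microdilution using the AFST-EUCAST reference method for filamentous fungi. For echinocandins, the endpoint was the minimum effective concentration: the lowest drug concentration giving aberrant hyphal growth, read with an inverted microscope.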

[6] = tested on: Paecilomyces variotii; assay: Antimicrobial activity against Paecilomyces variotii by broth microdilution method; outline: as §1
[7] = tested on: Aspergillus flavus; assay: Antimicrobial activity against Aspergillus flavus by broth microdilution method; outline: as §4
[8] = tested on: Scedosporium apiospermum; assay: Antimicrobial activity against Scedosporium apiospermum by broth microdilution method; outline: as §1
[9] = tested on: Beauveria bassiana; assay: Antimicrobial activity against Beauveria bassiana by broth microdilution method; outline: as §4
[10] = tested on: Debaryomyces hansenii; assay: Antimicrobial activity against Candida famata by broth microdilution method; outline: as §2
[11] = Antimicrobial activity against Hormographiella aspergillata by broth microdilution method; conditions: Coprinopsis cinerea; outline: as §1
[12] = tested on: Lichtheimia corymbifera; assay: Antimicrobial activity against Mycocladus corymbiferus by broth microdilution method; outline: as §1
[13] = tested on: [Candida] inconspicua; assay: Antimicrobial activity against Candida inconspicua by broth microdilution method; conditions: Pichia inconspicua; outline: as §2
[14] = tested on: Pichia kudriavzevii; assay: Antimicrobial activity against Candida krusei by broth microdilution method; outline: as §2
[15] = tested on: Aureobasidium pullulans; assay: Antimicrobial activity against Aureobasidium pullulans by broth microdilution method
[16] = tested on: Coprinellus domesticus; assay: Antimicrobial activity against Hormographiella verticillata by broth microdilution method; outline: as §1
[17] = tested on: Naganishia albida; assay: Antimicrobial activity against Cryptococcus albidus by broth microdilution method
Outline: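 Clinical isolates of nonfermentative yeasts, tested by broth microdilution following EUCAST recommendations. The only change from that method was a minor modification to improve growth.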

[18] = tested on: Lomentospora prolificans; assay: Antimicrobial activity against Scedosporium prolificans by broth microdilution method; outline: as §1
[19] = tested on: [Candida] intermedia; assay: Antimicrobial activity against Candida intermedia by broth microdilution method; conditions: Sungouiella intermedia; outline: as §2
[20] = tested on: Cladosporium; assay: Antimicrobial activity against Cladosporium spp. by broth microdilution method; outline: as §4
[21] = tested on: Nakaseomyces glabratus; assay: Antimicrobial activity against Candida glabrata by broth microdilution method; outline: as §2
[22] = tested on: Kluyveromyces marxianus; assay: Antimicrobial activity against Candida kefyr by broth microdilution method; outline: as §2
[23] = tested on: Yarrowia lipolytica; assay: Antimicrobial activity against Yarrowia lipolytica by broth microdilution method
[24] = tested on: Candida albicans; assay: Antimicrobial activity against Candida albicans by broth microdilution method; outline: as §2
[25] = tested on: Lecythophora hoffmannii; assay: Antimicrobial activity against Lecythophora hoffmannii by broth microdilution method; conditions: Coniochaeta hoffmannii; outline: as §1
[26] = tested on: Hortaea werneckii; assay: Antimicrobial activity against Hortaea werneckii by broth microdilution method
[27] = tested on: Fusarium equiseti; assay: Antimicrobial activity against Fusarium equiseti by broth microdilution method; outline: as §4
[28] = tested on: Rhodotorula glutinis; assay: Antimicrobial activity against Rhodotorula glutinis by broth microdilution method; outline: as §3
[29] = tested on: Candida tropicalis; assay: Antimicrobial activity against Candida tropicalis by broth microdilution method; outline: as §2
[30] = tested on: Kazachstania pintolopesii; assay: Antimicrobial activity against Candida pintolopesii by broth microdilution method; conditions: Arxiozyma pintolopesii; outline: as §2
[31] = tested on: Wickerhamomyces anomalus; assay: Antimicrobial activity against Candida pelliculosa by broth microdilution method; conditions: Hansenula anomala; outline: as §2
[32] = tested on: Magnusiomyces capitatus; assay: Antimicrobial activity against Dipodascus capitatus by broth microdilution method
[33] = tested on: Fusarium proliferatum; assay: Antimicrobial activity against Fusarium proliferatum by broth microdilution method; outline: as §4
[34] = tested on: Candida parapsilosis; assay: Antimicrobial activity against Candida parapsilosis by broth microdilution method; conditions: Lodderomyces parapsilosis; outline: as §2
[35] = tested on: Aspergillus terreus; assay: Antimicrobial activity against Aspergillus terreus by broth microdilution method; outline: as §4
[36] = tested on: Neurospora sitophila; assay: Antimicrobial activity against Chrysonilia sitophila by broth microdilution method; outline: as §4
[37] = tested on: Candida orthopsilosis; assay: Antimicrobial activity against Candida orthopsilosis by broth microdilution method; conditions: Lodderomyces orthopsilosis; outline: as §2
[38] = tested on: Rhizopus arrhizus; assay: Antimicrobial activity against Rhizopus oryzae by broth microdilution method; outline: as §1
[39] = tested on: Fennellia nivea; assay: Antimicrobial activity against Aspergillus niveus by broth microdilution method; outline: as §4
[40] = tested on: Aspergillus; assay: Antimicrobial activity against Aspergillus spp. by broth microdilution method; outline: as §4
[41] = tested on: Cladophialophora bantiana; assay: Antimicrobial activity against Cladophialophora bantiana by broth microdilution method; outline: as §4

CCCCCOc1ccc(-c2ccc(-c3ccc(C(=O)N[C@H]4C[C@@H](O)[C@@H](O)NC(=O)[C@@H]5[C@@H](O)[C@@H](C)CN5C(=O)[C@H]([C@@H](C)O)NC(=O)[C@H]([C@H](O)[C@@H](O)c5ccc(O)cc5)NC(=O)[C@@H]5C[C@@H](O)CN5C(=O)[C@H]([C@@H](C)O)NC4=O)cc3)cc2)cc1 [ANIDULAFUNGIN] ({pTerphenylCO(4''-OnC5H11)}-[Orn(4R-OH,5R-OH)]T[Hyp][hTyr(3S-OH,4S-OH)]T[Pro(3S-OH,4S-Me)]; lactam 1-C)
2 µg/mL: MIC50 [32] | MIC90 [34]
0.5 µg/mL: MIC50 [8]
0.06 µg/mL: MIC50 [10] | MIC50 [13] | MIC90 [14] | MIC90 [15] | MIC50 [19] | MIC90 [20] | MIC50 [23] | MIC90 [25] | MIC90 [26] | MIC50 [30] | MIC50 [31] | MIC50 [37] | MIC50 [39] | MIC50 [40] | MIC90 [41]
4 µg/mL: MIC90 [8] | MIC50 [18] | MIC90 [32]
1 µg/mL: MIC50 [34]
0.03 µg/mL: MIC50 [3] | MIC50 [6] | MIC90 [6] | MIC50 [14] | MIC50 [15] | MIC50 [20] | MIC50 [21] | MIC90 [21] | MIC50 [22] | MIC90 [22] | MIC50 [24] | MIC90 [24] | MIC50 [25] | MIC50 [26] | MIC50 [29] | MIC90 [29] | MIC50 [35] | MIC90 [35] | MIC50 [41]
> 16 µg/mL: MIC50 [1] | MIC90 [1] | MIC50 [2] | MIC90 [2] | MIC50 [4] | MIC90 [4] | MIC50 [5] | MIC90 [5] | MIC50 [7] | MIC90 [7] | MIC50 [9] | MIC90 [9] | MIC50 [11] | MIC90 [11] | MIC50 [12] | MIC90 [12] | MIC50 [16] | MIC90 [16] | MIC50 [17] | MIC90 [17] | MIC90 [18] | MIC50 [27] | MIC90 [27] | MIC50 [28] | MIC90 [28] | MIC50 [33] | MIC90 [33] | MIC50 [36] | MIC90 [36] | MIC50 [38] | MIC90 [38]
0.12 µg/mL: MIC90 [3] | MIC90 [23]
0.25 µg/mL: MIC90 [10] | MIC90 [13] | MIC90 [19] | MIC90 [30] | MIC90 [31] | MIC90 [37] | MIC90 [39] | MIC90 [40]
